High-throughput results as filed in PubChem BioAssay.
JNK3 blocker: JNK3 kinase activity inhibitors, primary screen, biochemical, human, purified enzyme; Mitogen-activated protein kinase 10 (Homo sapiens), P53779; HTS; inhibition, % at 8 µM; hit rate 0.61% among 60,000; in the data active means inhibition above about 17%;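 further: 0% = DMSO and 100% = reference inhibitor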
Jurkat viability: cytotoxicity toward Jurkat T cells, primary screen, cytotoxicity control, cell-based, Jurkat E6.1, 60K MLSMR library; Jurkat E6.1 viability, ATP luminescence, 48 h; inhibition, % at 4 µM; hit rate 1.2% among 56,000; AID 463, 2006;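 active means inhibition above the mean inhibition of all tested compounds plus 3 SD, cut at about 28% in these data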
S1P1 ag-PAM: S1P1 agonists and agonism potentiators, primary screen, cell-based, primary and confirmation screens, CRE-bla reporter; Sphingosine 1-phosphate receptor 1 (Homo sapiens), P21453; S1P1 CRE-bla cells, forskolin, beta-lactamase FRET, potentiator mode; S1P1 agonist co-added at EC20, 2 nM; 100% = saturating reference agonist, 0% = basal; activation, % at 9.5 µM; hit rate 0.57% among 56,000; AID 449, 2006;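 active means activation above a cutoff set at the mean activation of all tested compounds plus 3 SD, cut at about 54% in these data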;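 further: forskolin at 4 µM as EC80 and the EC20 agonist is SEW2871; 100% = SEW2871 at its EC100 plus forskolin at EC80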
Target sequence (P21453 whole entry, looked up): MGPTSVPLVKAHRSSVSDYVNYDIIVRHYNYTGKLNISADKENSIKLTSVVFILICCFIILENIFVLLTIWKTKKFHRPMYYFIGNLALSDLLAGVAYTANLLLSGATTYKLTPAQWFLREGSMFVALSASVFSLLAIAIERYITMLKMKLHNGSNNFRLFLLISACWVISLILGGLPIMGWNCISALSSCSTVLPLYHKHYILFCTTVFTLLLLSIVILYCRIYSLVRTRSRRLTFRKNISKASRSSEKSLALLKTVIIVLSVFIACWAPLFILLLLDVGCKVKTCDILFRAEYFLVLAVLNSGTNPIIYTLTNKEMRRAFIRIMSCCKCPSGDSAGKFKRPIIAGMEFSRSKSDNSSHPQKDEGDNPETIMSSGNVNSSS
M1 antagonist: antagonists of rat M1 muscarinic receptor | Muscarinic acetylcholine receptor M1 (Rattus norvegicus), P08482 | CHO-M1 cells, Fluo-4 calcium, ACh EC80 antagonist mode; stronger effect = lower value | B-score at 10 µM | hit rate 3.4% among 64,000;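 active means calcium fluorescence response, raw or row-and-column corrected B-score, differing from the plate sample mean either way at a set confidence level, mostly lower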
M1 ag: M1 muscarinic receptor agonists, primary screen, CHO-M1 cells, Fluo-4 calcium, agonist mode; B-score at 10 µM; Fluo-4 calcium fluorescence; stronger effect = higher value; Muscarinic acetylcholine receptor M1; hit rate 3% among 64,000; AID 626, 2007;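 active means fluorescence rise, raw or as B-score row- and column-corrected plate score, outside the 99.7% band of its plate's samples, either direction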
S1P3 ag: human S1P3 receptor agonists, primary screen, cell-based, primary and confirmation, NFAT-BLA reporter; Sphingosine 1-phosphate receptor 3 (Homo sapiens), Q99500; S1P3 NFAT-BLA reporter cells, agonism, FRET ratio; relative to 1 µM S1P, basal subtracted; activation, % at 4.5 µM; hit rate 0.1% among 60,000;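 active means activation above the screen-wide mean plus 3 SD, cut at about 4.5% in these data, passing the limit was not always enough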
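Assay system: stable CHO line with human S1P3, Gα16, NFAT-BLA reporter; Detection: FRET β-lactamase substrate fluorescence, excitation 405 nm, 460/535 nm emission ratio, background-subtracted; Read-out: percent activation versus median 1 µM S1P response, basal-subtracted, per plate; Incubation: cells plated overnight, compound 4 h 37 °C, substrate 2 h RT.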
M1 ag confirm: rat M1 muscarinic receptor agonists, confirmation, CHO-M1 cells, Fluo-4 calcium, duplicate retest; shares compounds with M1 ag; AID 1488, 2009; hit rate 19% among 1,700; Fluo-4 calcium fluorescence, agonist mode; actives lie on both sides; fluorescence change (max-min) at 10 µM;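 active means fluorescence change differs from the solvent-only DMSO control mean at a set confidence level in both duplicate runs; inconclusive means differs from solvent-only control mean in just one of two runs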;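 further: an EC20 dose of acetylcholine follows compound addition during the same imaging run; raw fluorescence intensity difference in instrument units with no normalization to controls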
M4 ag counter: agonist activity at rat M4 receptor, confirmation, counter-screen for M1 allosteric modulator project, cell-based, agonist mode; hit rate 9% among 1,700; CHO M4/Gqi5 cells, Fluo-4 calcium fluorescence; actives lie on both sides; fluorescence change (max-min) at 10 µM; shares compounds with M1 ag; AID 1741, 2009;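 active means fluorescence change differing from the plate's solvent-only control wells at 99.7% confidence in both duplicates, whether higher or lower; inconclusive means differs from solvent controls in only one of two duplicates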
M1 antag confirm: rat M1 muscarinic receptor antagonists, confirmation, CHO cells, Fluo-4 calcium, duplicate. calcium response (max-min fluorescence) at 10 µM. hit rate 43% among 1,700. AID 677, 2007. ACh EC80 antagonism; stronger effect = lower value. shares compounds with M1 antagonist;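 active means calcium response below the same-plate mean of wells given acetylcholine alone at its 80%-effect dose, minus 3 SD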;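 further: raw fluorescence intensity difference in arbitrary instrument units and not normalized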
mGluR4 antag: human mGluR4 response to M1 antagonist hits, M1 allosteric modulator project, cell-based, antagonist mode, secondary assay 1; shares compounds with M1 antagonist; CHO-mGluR4 calcium flux, Fluo-4 fluorescence, glutamate EC80; stronger effect = lower value; fluorescence response (max-min) at 10 µM; hit rate 0.9% among 1,700; AID 678, 2007;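 active means fluorescence response below the plate's average for near-maximal glutamate wells, less 3 SD of those wells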;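 further: raw unnormalized fluorescence span taken in the window right after glutamate addition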
An asterisk follows results filed as active; ? = inconclusive; / = no result given. Compounds with a hit are over-represented: about 7.4% of the library has one in this group of screens.

SMILES	JNK3 blocker	Jurkat viability	S1P1 ag-PAM	M1 antagonist	M1 ag	S1P3 ag	M1 ag confirm	M4 ag counter	others
CN(C)C(CNC(=O)NC1CCCCC1)c1cccnc1 (stereo not drawn)	9	0	13	-0.024	0.97	0	/	/
CN(C)c1nc(Nc2ccc(Cl)cc2)nc(OCC#N)n1	2	6	15	-0.084	-0.87	0	/	/
COC(=O)CCC(=O)Nc1cccc(Cl)c1	-3	-7	11	0.0066	-0.034	-1	/	/
Cc1ccc(S(=O)(=O)NC(CN2CCOCC2)=NCCNS(=O)(=O)c2ccccc2)cc1	2	3	-1	0.24	-1.9	0	/	/
N=c1c2c3c(sc2nc2n1CCCCC2)CCCCC3	/	/	/	-19*	-3.3*	/	-24*	-37	M1 antag confirm=15*;mGluR4 antag=281
COc1cccc(-c2nn3c(-c4cccc(C)c4)nnc3s2)c1	1	-1	-24	-0.15	24*	-1	?	-33
O=C(CCc1nc(-c2ccccc2F)no1)Nc1ccc(Oc2ccccc2)cc1	2	19	128*	-0.8	-0.56	-1	/	/
COc1cc(/C=C/C(=O)CC(=O)/C=C/c2ccc(O)c(OC)c2)ccc1O	0	/	-5	-1.1	164*	-4	367*	401*
O=C(CN1CCN(c2ncccn2)CC1)Nc1ccccc1-n1cccc1	/	/	/	0.037	-0.0055	/	/	/
Cc1ccc(CC2C(=O)N(c3ncccn3)C(=O)C2C)cc1 (stereo not drawn)	8	8	-24	-7*	-3.7*	-1	-27	-34	M1 antag confirm=610;mGluR4 antag=254
COc1ccc(N(CC(=O)N2CCN(Cc3ccc4c(c3)OCO4)CC2)S(C)(=O)=O)cc1OC	4	3	-8	0.86	0.38	-1	/	/
O=C(c1nn2c(C(F)(F)F)cc(-c3ccco3)nc2c1Br)N1CCCc2ccccc21	-7	-2	-12	1.6	0.042	1	/	/
CCn1c(COc2ccccc2C)nnc1SCC(=O)O	1	3	-22	0.16	-0.19	-2	/	/
Cc1cc(N2CCN(c3ccccc3)CC2)n2nnnc2n1	2	-9	-11	-0.38	-0.96	8	/	/
O=C(CN(CCc1ccccc1)C(=O)Cn1nnc(-c2cccs2)n1)NCc1ccco1	-3	7	6	0.19	-0.014	-1	/	/
CN1C(=O)c2cccc(NC(=O)C3CCCCC3)c2C1=O	3	2	-17	-0.54	0.23	5	/	/
COc1ccc(OC)c(NC(=O)CCN2CCN(c3ccccc3)CC2)c1	6	-4	-16	-0.093	1.2	-1	/	/
CCc1cc2c(NCCC(=O)O)ncnc2s1	/	/	/	-0.16	11*	/	-8.6	-45
CCN1CCN(Cc2ccc(NC(=O)Nc3ccccc3Cl)cc2)CC1	5	-2	11	-3*	0.091	-1	/	/	M1 antag confirm=526;mGluR4 antag=225
CCOC(=O)c1c(NC(=O)c2nn(CC)cc2Br)c(C#N)cn1-c1ccccc1	2	1	-26	-1.1	3.1*	0	-3	-21
O=C(NCCN1CCCCC1)Nc1ccc(F)c(Cl)c1	-7	-1	10	-2.8*	0.23	-1	/	/	M1 antag confirm=569;mGluR4 antag=216
O=C(CCCCCNc1nc(=S)[nH]c2ccccc12)N1CCN(c2ccccn2)CC1	/	/	/	-1.6	15*	/	-9	-32
CC(C)(C)C(=O)N=C1SC2CS(=O)(=O)CC2N1c1ccc2c(c1)OCO2 (stereo not drawn)	-4	5	1	-0.01	-0.0058	-2	/	/
COc1ccc(C2C(C(=O)c3cccs3)=C(O)C(=O)N2c2nncs2)cc1 (stereo not drawn)	/	/	/	-0.11	93*	/	439*	339*
CS(=O)(=O)NCC(c1cccnc1)N1CCN(c2ccc(F)cc2)CC1 (stereo not drawn)	-3	-5	-29	0.62	0.008	-1	/	/
SMILES	JNK3 blocker	Jurkat viability	S1P1 ag-PAM	M1 antagonist	M1 ag	S1P3 ag	M1 ag confirm	M4 ag counter	others
O=C(CCn1c(=O)c2ccccc2n(Cc2cc(=O)n3ccccc3n2)c1=O)NCc1ccco1	-6	-4	1	-0.37	-0.44	0	/	/
O=C(O)c1cc(-c2ccco2)nc2ccc(Br)cc12	11	6	-3	-17*	-2.5*	0	-2.5	5.1	M1 antag confirm=659;mGluR4 antag=231
Cc1cccc(Cn2c(SCC(=O)Nc3ccccc3)nc3c2c(=O)[nH]c(=O)n3C)c1	-1	4	-10	-0.11	-0.68	0	/	/
CC1CCc2nn(CC(=O)NCCN3CCCCC3C)cc2C1 (stereo not drawn)	1	-1	-19	0.31	0.35	0	/	/
O=C(Nc1ccc(SC(F)F)cc1)c1ccc2nccnc2c1	-7	32*	53	-0.93*	3.8*	-2	-17	-2.3
CCCN1CCN(CCCNC(=O)c2cc3c(=O)n(C)c4ccccc4c3n2C)CC1	5	0	-39	-4.3*	-3.1*	7	?	-36	M1 antag confirm=497;mGluR4 antag=215
CC(OC(=O)c1cccc(NS(C)(=O)=O)c1)C(=O)Nc1ccc(N2CCOCC2)cc1 (stereo not drawn)	5	2	14	-0.086	-0.57	1	/	/
CCCCCc1c(C)nc(Nc2nc(C)c3cc(OC)ccc3n2)[nH]c1=O	-5	-6	1	0.071	0.62	-1	/	/
CCC1Oc2ccc(C)cc2N(CC(=O)N2CCN(c3ccc(F)cc3)CC2)C1=O (stereo not drawn)	-10	0	10	0.57	2.3*	0	-11	?
O=C(OCC1COc2ccccc2O1)c1c(F)cccc1F (stereo not drawn)	/	/	/	0.11	0.35	/	/	/
